Experimental data as given in ChEMBL document CHEMBL1124846, “Synthesis, antiproliferative, and antiviral activity of certain 4-substituted and 4,5-disubstituted 7-[(1,3-dihydroxy-2-propoxy)methyl]pyrrolo[2,3-d]pyrimidines” (J Med Chem, 1990).

How the values were obtained:
[1] = test system: Human alphaherpesvirus 1; test: Inhibition of herpes simplex virus (HSV-1) in plaque reduction assay; assay type: functional, organism-based
Method in brief: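 HSV-1 S-148 strain plaque reduction in BSC-1 monkey kidney monolayers, with about 100 PFU inoculum and compound dissolved in the overlay medium. IC50 came from linear regression of percent inhibition against log concentration, with a positive control in each set.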

[2] = test system: Human betaherpesvirus 5; test: Inhibition of human cytomegalovirus (HCMV) in plaque reduction assay; assay type: functional, organism-based; details: Human betaherpesvirus 5
Method in brief: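 HCMV Towne strain (plaque-purified P0) plaque reduction in HFF monolayers in MEM(E) with 10% FBS. Inoculum held about 50 PFU, with compound dissolved in the overlay medium. IC50 came from linear regression of percent inhibition against log concentration, with ganciclovir or acyclovir positive controls in every set; two to five experiments.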

[3] = Cytotoxic activity against HFF cells.; assay type: cell-based; details: Homo sapiens
Method in brief: (§1)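 Cytotoxicity was scored visually in uninfected HFF or BSC-1 monolayers within the plaque-reduction assays. Drug-induced cytopathology was read at 35- and 60-fold magnification on a 0 to 4+ scale on the day plaques were stained and counted.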

[4] = test system: L1210; test: In vitro inhibition of L1210 cell growth.; assay type: functional, Mus musculus; parameters: concentration or dose not given beside the values
Method in brief: (§2)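 Murine L1210 leukemia cells in static suspension culture in Fischer's medium with compound for 4 days. Growth rate is the ratio of control to treated population doubling time; where the rate changed, the final rate was used. IC50 is the concentration giving 50% of control growth rate; single-concentration value at 100 μM.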

[5] = test system: L1210; test: In vitro inhibition of L1210 cell growth to half of the control rate; assay type: functional, cell-based; details: Mus musculus; method in brief: as §2
[6] = Cytotoxic activity against BSC cells; assay type: cell-based; details: Cercopithecidae; method in brief: as §1

SMILES	IC50 [1]	IC50 [2]	IC50 [3]	Activity [4]	IC50 [5]	IC50 [6]
Cc1cn(COC(CO)CO)c2ncnc(N)c12	> 100 µM	> 100 µM	> 100 µM	73%	> 100 µM	
Nc1ncnc2c1ccn2COC(CO)CO	> 100 µM	> 100 µM	> 100 µM	106%		> 100 µM
